The values that follow come from the array DNA melting data of Ke et al. (doi:10.1101/2024.01.08.574731).

A short description of series [1]: melting temperature; fluorescence melt of hairpins on a sequencing array, two-state fit, raised by 9.35 °C to match UV melts. The settings on record: sodium 0.088 M. An outline of the steps: (§1)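 With Cy3 and quencher oligos annealed, library hairpins on a sequenced MiSeq flow cell were imaged for Cy3 fluorescence in 50 mM Na-HEPES pH 8.0, 25 mM NaCl, in 2.5 °C steps up to 60 °C. Melting temperature and folding enthalpy were derived from bootstrapped two-state fits of signals normalised to pre-quench Cy3 and to control constructs. Four replicates were combined by inverse variance, with fitted temperatures raised by 9.35 °C to match UV melts.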

Series [2] can be described thus: folding enthalpy; higher = less favourable; fluorescence melt of hairpins on a sequencing array, two-state fit. The settings on record: sodium 0.088 M. In short, it runs like this:
as §1

Regarding GTCACTACGAAAGTAGAC (((..(((....)))))), the Tm in series [1] stood at 28.3 °C. In addition, the folding enthalpy in series [2] is -10.2 kcal/mol.
Turning to GACGACGAAAGTCCAGTC ((((((....)))..))), the Tm in series [1] came to 36.2 °C. Moreover, in series [2], the folding enthalpy is -21.5 kcal/mol.
Taken in the same sequence, the figures for GCTACCGGAAACGGCAGC (((.(((....))).))) were 51.8 °C and -38.7 kcal/mol.
Taken in the same sequence, the figures for GAGGGTGGAAACGCCCTC (((((.(....).))))) were 57.6 °C and -44.3 kcal/mol.
With GAATGAGGAAACTCATCC (.(((((....))))).), the Tm in series [1] amounted to 29.9 °C. Besides, the folding enthalpy in series [2] is -17.4 kcal/mol.
The matching figures for GCGATCCTTCGC ((((....)))): 53.7 °C and -24.6 kcal/mol.
Regarding GGGCTCGAAAGAGGCCCC ((((((....)))..))), in series [1], the Tm is 67 °C. For the same sequence, the folding enthalpy in series [2] was -12.3 kcal/mol.
The matching figures for GCTGGGGGAAACCCCGGC ((.((((....)))).)): 65.5 °C and -33.8 kcal/mol.
The matching figures for GGCGAACGAAAGTTAGCC (((.(((....))).))): 59.8 °C and -34.4 kcal/mol.
Turning to GAAATCCGAAAGGAATTC (((.(((....))).))), in series [1], the Tm was 40.9 °C. For the same sequence, the folding enthalpy in series [2] is -28.1 kcal/mol.
Taken in the same sequence, the figures for GATCTTACGTAAGATC ((((((....)))))) were 48.3 °C and -63 kcal/mol.
Turning to GATATCCGAAAGGACATC (((.(((....))).))), the Tm in series [1] was 38.9 °C. In addition, in series [2], the folding enthalpy is -22 kcal/mol.
Taken in the same sequence, the figures for GCGCTTCGAAAGAACCGC (((.(((....))).))) were 46.4 °C and -31.7 kcal/mol.
The matching figures for GGCTGTGGAAACGTAGCC ((((..(....)..)))): 48.9 °C and -29.9 kcal/mol.
On to GGGTCCCGAAAGGGCCC (((.(((....)))))), for which the Tm in series [1] came to 68 °C. Moreover, in series [2], the folding enthalpy was -29.5 kcal/mol.
Taken in the same sequence, the figures for GTAACCGAAAGGTATAC ((((((....))).))) were 35.2 °C and -14.9 kcal/mol.
For the sequence GGAGCAGGAAACCACTCC ((((..(....)..)))), the Tm in series [1] came to 27.1 °C. Moreover, the folding enthalpy in series [2] is -11.5 kcal/mol.
The matching figures for GTATCTGAAAAGATAC ((((((....)))))): 49.2 °C and -33.2 kcal/mol.
The matching figures for GATCAATTATTTGATC ((((((....)))))): 45.8 °C and -38.9 kcal/mol.
With GGCTACGAAAGTAGTGCC ((((((....)))..))), in series [1], the Tm was determined as 46.7 °C. In addition, the folding enthalpy in series [2] was -16.6 kcal/mol.
Taken in the same sequence, the figures for GCATCCGAAAGGAGTTGC ((((((....)))..))) were 37.9 °C and -15.4 kcal/mol.
GTGTAGGGAAACTTACAC (((((.(....).))))): in series [1], the Tm is 42 °C. In addition, in series [2], the folding enthalpy is -21.3 kcal/mol.
In the case of GCACGTACGAAAGTATGC (((..(((....)))))), the Tm in series [1] stood at 31.3 °C. For the same sequence, the folding enthalpy in series [2] is -16 kcal/mol.
The matching figures for GATCGTCCGACGATC ((((((...)))))): 53.9 °C and -40.9 kcal/mol.
For GGTGATGGAAACGTCACC (((((.(....).))))), the Tm in series [1] stood at 53.5 °C. Further, the folding enthalpy in series [2] was -49.9 kcal/mol.
Taken in the same sequence, the figures for GAAAGGGGAAACCCTCTC ((.((((....)))).)) were 26.8 °C and -17.3 kcal/mol.
Taken in the same sequence, the figures for GATCTCCTCCGAGATC ((((((....)))))) were 51.4 °C and -42.5 kcal/mol.
The matching figures for GTCTATGCGAAAGCAGAC (((..(((....)))))): 42.1 °C and -16.9 kcal/mol.
Take GATCGAGGGGTCGATC ((((((....)))))): the Tm in series [1] was 45.6 °C. Also, the folding enthalpy in series [2] was -4.35 kcal/mol.
Taken in the same sequence, the figures for GGGCTAGGAAACCAGCCC (((((.(....).))))) were 54.1 °C and -44.8 kcal/mol.
On to GATCCCAAATGGGATC ((((((....)))))), for which, in series [1], the Tm turned out to be 57.7 °C. The folding enthalpy in series [2] was -36.4 kcal/mol.
For GAGAGTGGAAACGTTCTC ((((..(....)..)))), in series [1], the Tm stood at 33.9 °C. The folding enthalpy in series [2] is -14.4 kcal/mol.
For GCTAAGCGAAAGCAAAGC (((..((....))..))), the Tm in series [1] came out at 40.8 °C. Further, in series [2], the folding enthalpy was -17.5 kcal/mol.
The matching figures for GCAGGTTCGAAAGAATGC (((..(((....)))))): 30.9 °C and -11.1 kcal/mol.
With GCATCGCGAAAGCTACGC ((.(.((....)).).)), the Tm in series [1] was determined as 32.8 °C. The folding enthalpy in series [2] is -8.55 kcal/mol.
Taken in the same sequence, the figures for GCCCACGAAAGTGCGGC ((((((....))).))) were 63.3 °C and -29.5 kcal/mol.
Consider GTAGTTCGAAAGAATTAC (((.(((....))).))), for which the Tm in series [1] worked out at 42.4 °C. Also, in series [2], the folding enthalpy is -26.8 kcal/mol.
